≈ marks a conversion by molar mass, not a printed value. Calls of active or inactive are those of the source. The calls are words filed in the database; no cut-off is given here.
Experiments:
[1] = tested on: Leishmania donovani; assay: Antileishmanial activity against Leishmania donovani promastigotes; format: functional, organism-based
Summary of the method: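 Compounds were tested in vitro on cultured L. donovani promastigotes, with pentamidine and amphotericin B as standard controls. IC50 and IC90 (50% and 90% growth inhibition) were computed from growth-inhibition curves.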

[2] = tested on: Aspergillus fumigatus; assay: Antifungal activity against Aspergillus fumigatus ATCC 90906 by broth dilution method; format: functional, organism-based
Summary of the method: (§1)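 Broth dilution run as a modified CLSI susceptibility method. Amphotericin B was included as the antifungal drug control in each assay.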

[3] = tested on: Pichia kudriavzevii; assay: Antifungal activity against Candida krusei ATCC 6258 by broth dilution method; format: functional, organism-based; summary of the method: as §1
[4] = tested on: Candida albicans; assay: Antifungal activity against Candida albicans ATCC 90028 by broth dilution method; format: functional, organism-based; summary of the method: as §1
[5] = tested on: Nakaseomyces glabratus; assay: Antifungal activity against Candida glabrata ATCC 90030 by broth dilution method; format: functional, organism-based; summary of the method: as §1
[6] = tested on: Cryptococcus neoformans; assay: Antifungal activity against Cryptococcus neoformans ATCC 90113 by broth dilution method; format: functional, organism-based; summary of the method: as §1
[7] = tested on: Vero; assay: Cytotoxicity against african green monkey Vero cells; format: cell-based, Chlorocebus sabaeus
Summary of the method: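 Mammalian cells (Vero, LLC-PK11, SK-MEL, KB, BT-549, SK-OV-3) exposed to compound; viable cells counted by Neutral Red dye uptake; IC50 taken from dose-response curves.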

[8] = tested on: Plasmodium falciparum; assay: Antimalarial activity against chloroquine-sensitive Plasmodium falciparum D6 infected in RBC assessed as parasite LDH activity after 72 hrs; format: functional, organism-based; conditions: D6, 72 h
[9] = Selectivity index, ratio of IC50 for african green monkey Vero cells to IC50 for chloroquine-resistant Plasmodium falciparum W2; format: toxicity, cell-based; conditions: read-out: Ratio IC50
Summary of the method: (§2)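 Selectivity index is the IC50 for Vero-cell cytotoxicity (Neutral Red viability) divided by the IC50 against P. falciparum D6 or W2 (from dose-response curves).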

[10] = tested on: SK-MEL; assay: Cytotoxicity against human SK-MEL cells assessed as viable cells by neutral red dye method; format: functional, cell-based
[11] = tested on: Agrostis stolonifera; assay: Phytotoxic activity against Agrostis stolonifera at 1.73 mM; format: functional, organism-based
Summary of the method: (§3)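 Compound (1 mg) dissolved in 100 μL acetone; 20 μL spotted on filter paper, air-dried 30 min. Paper placed in well, 200 μL water added. Bentgrass (Agrostis stolonifera) or lettuce (Lactuca sativa cv. L., Iceberg) seeds used. Solvent controls treated identically. Growth scored visually from 0 (no effect) to 5 (no growth).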

[12] = tested on: Plasmodium falciparum; assay: Antimalarial activity against chloroquine-resistant Plasmodium falciparum W2 infected in RBC assessed as parasite LDH activity after 72 hrs; format: functional, organism-based; conditions: W2, 72 h
[13] = Selectivity index, ratio of IC50 for african green monkey Vero cells to IC50 for chloroquine-sensitive Plasmodium falciparum D6; format: toxicity, cell-based; conditions: read-out: Ratio IC50; summary of the method: as §2
[14] = tested on: KB; assay: Cytotoxicity against human KB cells assessed as viable cells by neutral red dye method; format: functional, cell-based
[15] = tested on: Lactuca sativa; assay: Phytotoxic activity against Lactuca sativa cv. L. at 1.73 mM; format: functional, organism-based; summary of the method: as §3
[16] = Cytotoxicity against pig LLC-PK11 cells assessed as viable cells by neutral red dye method; format: cell-based; conditions: Sus scrofa
[17] = tested on: BT-549; assay: Cytotoxicity against human BT549 cells assessed as viable cells by neutral red dye method; format: functional, cell-based
[18] = tested on: SK-OV-3; assay: Cytotoxicity against human SKOV3 cells assessed as viable cells by neutral red dye method; format: functional, cell-based
[19] = tested on: Lactuca sativa; assay: Phytotoxic activity against Lactuca sativa cv. L. at 1.87 mM; format: functional, organism-based
Summary of the method: (§4)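 Seeds were bentgrass (Agrostis stolonifera) and lettuce (cv. Iceberg), in multiwell plates. Compound was dissolved at 1 mg per 100 μL acetone, and a 20 μL aliquot was dried onto filter paper for 30 min under airflow. Water was then added. Acetone solvent controls were handled identically. Growth was scored visually from 0 (no effect) to 5 (no growth).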

[20] = tested on: Staphylococcus aureus; assay: Antimicrobial activity against methicillin-sensitive Staphylococcus aureus ATCC 29213 by CLSI M7-A5 method; format: functional
[21] = tested on: Agrostis stolonifera; assay: Phytotoxic activity against Agrostis stolonifera at 1.87 mM; format: functional, organism-based; summary of the method: as §4
[22] = tested on: Staphylococcus aureus; assay: Antimicrobial activity against methicillin-resistant Staphylococcus aureus ATCC 33591 by CLSI M7-A5 method; format: functional
[23] = tested on: Agrostis stolonifera; assay: Phytotoxic activity against Agrostis stolonifera at 1.62 mM; format: functional, organism-based; summary of the method: as §3
[24] = tested on: Lactuca sativa; assay: Phytotoxic activity against Lactuca sativa cv. L. at 1.62 mM; format: functional, organism-based; summary of the method: as §3
[25] = Chlorocebus sabaeus, Vero, read-out: IC50

IC90 [1] [µM]	Compound	IC50 [1] [µM]	IC50 ([7]; vero)	IC50 [8] [µM]	selectivity ratio [9]	IC50 [10] [µM]	IC50 [12] [µM]	selectivity ratio [13]	IC50 [14] [µM]	IC50 [7, 25] [µM]	IC50 [16] [µM]	IC50 [17] [µM]	IC50 [18] [µM]	other results
5.58	N=C(N)c1ccc(OCCCCCOc2ccc(C(=N)N)cc2)cc1 [PENTAMIDINE]	2.9												
0.29	CC[C@@H](C)[C@H]1O[C@@H](c2c(O)c(-c3ccccc3)cn(O)c2=O)[C@H](C)C[C@@H]1C [SEPTORIAMYCIN A]	0.11												Activity [2]: Active; Activity [3]: Active; Activity [4]: Active; Activity [5]: Active; Activity [6]: Active
	C[C@@H]1CC[C@H]2[C@@H](C)C(=O)O[C@@H]3O[C@@]4(C)CC[C@@H]1[C@]32OO4 [ARTEMISININ]		Non-toxic	0.02										
	COc1c(C[C@@H](C)OC(C)=O)c2c3c(C[C@@H](C)O)c(OC)c(=O)c4c(O)cc5c(c6c(cc(O)c(c1=O)c62)OCO5)c43	1.7		2.78	1.7	3.8	3.12	1.9	8.5	5.21	10.1	8.6	4	Activity [11]: Active; Activity [15]: Active
	CC[C@@H](C)[C@H]1O[C@@H](c2c(OC)c(-c3ccccc3)c[n+]([O-])c2OC)[C@H](C)C[C@@H]1C		Non-toxic	6.76	> 1.2		6.51	> 1.1						
0.38	C[C@@H]1[C@H](O)[C@@H](C)/C=C/C=C/C=C/C=C/C=C/C=C/C=C/[C@H](O[C@@H]2O[C@H](C)[C@@H](O)[C@H](N)[C@@H]2O)C[C@@H]2O[C@](O)(C[C@@H](O)C[C@@H](O)[C@H](O)CC[C@@H](O)C[C@@H](O)CC(=O)O[C@H]1C)C[C@H](O)[C@H]2C(=O)O [AMPHOTERICIN B]	0.18												
	CCN(CC)CCCC(C)Nc1ccnc2cc(Cl)ccc12 (configuration not stated) [CHLOROQUINE]		Non-toxic											

Compound	IC90 [1] [µM]	IC50 [1] [µM]	IC50 ([7]; vero)	IC50 [8] [µM]	selectivity ratio [9]	IC50 [10] [µM]	IC50 [12] [µM]	selectivity ratio [13]	IC50 [14] [µM]	IC50 [7, 25] [µM]	IC50 [16] [µM]	IC50 [17] [µM]	IC50 [18] [µM]	other results
COc1c(C[C@@H](C)O)c2c3c(C[C@@H](C)O)c(OC)c(=O)c4c(O)cc5c(c6c(cc(O)c(c1=O)c62)OCO5)c43	2.81	1.14		1.08	3.2	3.6	1.62	4.8	7.1	5.24	3.9	10.8	3.7	Activity [19]: Active; MIC [20]: 4.7 µM (≈ 2.51 µg/mL); Activity [21]: Active; MIC [22]: 9.4 µM (≈ 5.02 µg/mL)
COc1c(C[C@@H](C)OC(C)=O)c2c3c(C[C@@H](C)OC(C)=O)c(OC)c(=O)c4c(O)cc5c(c6c(cc(O)c(c1=O)c62)OCO5)c43	9.7	3.1		2.75	2.3	4.9	1.94	1.6	8.7	4.53	9.4	8.7	4.8	Activity [23]: Active; Activity [24]: Active

From ChEMBL document CHEMBL2046333, “Antiprotozoal and antimicrobial compounds from the plant pathogen Septoria pistaciarum” (J Nat Prod, 2012)
